Test results published in paper PMC9526468 (Thyroid, 2022).

How the values were obtained:
Experiment in all cases: radiolabelled iodothyronine uptake inhibition in transfected COS1 cells
Assay type in all cases: cell-based
[1] = biological target: T1, OATP1A2 (Human (h) OATP1A2) (Homo sapiens, UniProt P46721)
T1 sequence (P46721 1-670): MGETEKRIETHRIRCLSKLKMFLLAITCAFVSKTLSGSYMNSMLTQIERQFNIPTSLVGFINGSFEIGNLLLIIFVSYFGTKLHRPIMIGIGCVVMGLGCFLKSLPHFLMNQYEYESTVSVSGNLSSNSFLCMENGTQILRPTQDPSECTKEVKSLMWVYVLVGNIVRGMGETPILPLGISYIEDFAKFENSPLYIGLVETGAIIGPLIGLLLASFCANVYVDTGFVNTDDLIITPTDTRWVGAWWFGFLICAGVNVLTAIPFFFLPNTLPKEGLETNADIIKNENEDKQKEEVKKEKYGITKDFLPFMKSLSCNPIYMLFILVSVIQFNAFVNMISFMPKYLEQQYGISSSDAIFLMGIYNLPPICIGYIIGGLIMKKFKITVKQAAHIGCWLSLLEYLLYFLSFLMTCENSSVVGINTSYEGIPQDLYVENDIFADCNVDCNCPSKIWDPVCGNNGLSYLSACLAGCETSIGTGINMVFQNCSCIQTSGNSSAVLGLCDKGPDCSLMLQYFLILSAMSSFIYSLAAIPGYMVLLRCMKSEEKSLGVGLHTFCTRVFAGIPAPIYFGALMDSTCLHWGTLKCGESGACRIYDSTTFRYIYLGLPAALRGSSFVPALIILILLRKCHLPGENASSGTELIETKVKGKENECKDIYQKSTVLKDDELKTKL

[2] = biological target: T2, MCT10 (hMCT10) (Homo sapiens, UniProt Q8TF71)
T2 sequence (Q8TF71 1-515): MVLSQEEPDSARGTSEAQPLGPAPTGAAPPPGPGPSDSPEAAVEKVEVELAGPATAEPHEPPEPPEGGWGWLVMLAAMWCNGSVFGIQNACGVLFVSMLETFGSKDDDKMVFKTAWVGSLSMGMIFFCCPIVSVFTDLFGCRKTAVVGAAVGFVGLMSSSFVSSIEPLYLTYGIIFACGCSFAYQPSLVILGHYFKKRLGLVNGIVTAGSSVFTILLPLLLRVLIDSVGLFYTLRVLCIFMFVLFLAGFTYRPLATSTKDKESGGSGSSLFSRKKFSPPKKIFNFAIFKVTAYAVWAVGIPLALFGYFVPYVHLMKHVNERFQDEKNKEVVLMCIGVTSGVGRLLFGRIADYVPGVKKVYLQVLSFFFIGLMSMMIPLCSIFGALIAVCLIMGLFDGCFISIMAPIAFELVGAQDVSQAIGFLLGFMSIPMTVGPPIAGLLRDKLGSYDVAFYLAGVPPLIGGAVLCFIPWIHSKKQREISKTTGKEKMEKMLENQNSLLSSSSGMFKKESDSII

[3] = biological target: MCT8 (hMCT8) (Homo sapiens, UniProt P36021)
[4] = biological target: LAT1 (hSLC7A5, cotransfected with hSLC3A2) (Homo sapiens, UniProt Q01650)
Procedure, shortened: (§1)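 COS1 cells cotransfected with 100 ng transporter vector, 100 ng hSLC3A2 (4F2 heavy chain), and 50 ng hCRYM to limit efflux; empty vector served as control. At 48 h post-transfection, cells were washed in BSA-free DPBS+Ca²⁺/Mg²⁺/0.1% glucose. They were then incubated at 37°C with 1 nM 3,3′-T2 plus [¹²⁵I]-3,3′-T2 (5 × 10⁴ cpm) and increasing inhibitor concentrations or vehicle. Finally, cells were rinsed, lysed in 0.1 N NaOH, and gamma-counted.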

[5] = biological target: T3, LAT2 (hSLC7A8, cotransfected with hSLC3A2) (Homo sapiens, UniProt Q9UHI5)
T3 sequence (Q9UHI5 1-535): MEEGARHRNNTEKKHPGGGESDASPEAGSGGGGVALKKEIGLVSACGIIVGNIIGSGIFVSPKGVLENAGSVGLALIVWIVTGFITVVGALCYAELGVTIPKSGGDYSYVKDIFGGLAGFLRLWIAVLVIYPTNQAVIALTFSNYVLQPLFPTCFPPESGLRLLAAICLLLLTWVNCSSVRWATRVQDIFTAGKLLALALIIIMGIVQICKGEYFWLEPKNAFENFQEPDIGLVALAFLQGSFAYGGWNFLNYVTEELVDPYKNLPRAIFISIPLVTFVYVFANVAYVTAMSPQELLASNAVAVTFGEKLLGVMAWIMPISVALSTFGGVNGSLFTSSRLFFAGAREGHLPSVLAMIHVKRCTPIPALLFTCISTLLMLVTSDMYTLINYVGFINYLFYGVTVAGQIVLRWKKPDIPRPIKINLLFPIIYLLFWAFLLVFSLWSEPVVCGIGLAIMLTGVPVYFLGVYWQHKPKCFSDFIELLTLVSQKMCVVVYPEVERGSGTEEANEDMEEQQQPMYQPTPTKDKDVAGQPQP
T3 sequence (P08195 2-529 partner): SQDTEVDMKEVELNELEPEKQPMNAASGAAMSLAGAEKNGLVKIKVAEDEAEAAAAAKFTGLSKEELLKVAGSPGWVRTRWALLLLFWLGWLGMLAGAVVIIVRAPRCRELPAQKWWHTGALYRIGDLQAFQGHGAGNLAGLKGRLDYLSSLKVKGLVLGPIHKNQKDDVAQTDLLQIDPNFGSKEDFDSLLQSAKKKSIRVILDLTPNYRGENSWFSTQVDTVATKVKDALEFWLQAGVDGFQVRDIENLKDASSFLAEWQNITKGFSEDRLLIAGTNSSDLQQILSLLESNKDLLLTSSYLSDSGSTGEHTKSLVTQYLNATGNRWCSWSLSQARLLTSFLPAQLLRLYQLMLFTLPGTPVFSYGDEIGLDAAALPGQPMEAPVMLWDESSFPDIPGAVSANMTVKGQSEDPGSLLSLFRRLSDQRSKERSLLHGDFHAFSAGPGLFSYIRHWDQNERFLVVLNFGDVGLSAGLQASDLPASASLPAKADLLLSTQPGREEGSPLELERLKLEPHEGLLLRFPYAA
Procedure, shortened: as §1

Sequence of MCT8 (hMCT8) (P36021 2-539): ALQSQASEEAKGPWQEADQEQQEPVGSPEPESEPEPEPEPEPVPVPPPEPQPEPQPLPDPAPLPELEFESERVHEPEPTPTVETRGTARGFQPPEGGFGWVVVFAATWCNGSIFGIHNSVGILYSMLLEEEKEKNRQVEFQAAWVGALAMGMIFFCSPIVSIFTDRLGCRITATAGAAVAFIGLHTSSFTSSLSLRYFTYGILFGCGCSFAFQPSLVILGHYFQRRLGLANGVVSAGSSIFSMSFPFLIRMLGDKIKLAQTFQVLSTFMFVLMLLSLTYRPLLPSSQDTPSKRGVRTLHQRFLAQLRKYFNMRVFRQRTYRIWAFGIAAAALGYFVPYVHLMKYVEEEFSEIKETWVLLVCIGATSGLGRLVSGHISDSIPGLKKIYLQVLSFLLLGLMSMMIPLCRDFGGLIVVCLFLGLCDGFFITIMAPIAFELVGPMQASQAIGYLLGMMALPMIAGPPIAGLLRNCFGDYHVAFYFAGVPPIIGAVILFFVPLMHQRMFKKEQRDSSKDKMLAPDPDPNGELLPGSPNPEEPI
Sequence of LAT1 (hSLC7A5, cotransfected with hSLC3A2) (Q01650 whole entry, one chain of several): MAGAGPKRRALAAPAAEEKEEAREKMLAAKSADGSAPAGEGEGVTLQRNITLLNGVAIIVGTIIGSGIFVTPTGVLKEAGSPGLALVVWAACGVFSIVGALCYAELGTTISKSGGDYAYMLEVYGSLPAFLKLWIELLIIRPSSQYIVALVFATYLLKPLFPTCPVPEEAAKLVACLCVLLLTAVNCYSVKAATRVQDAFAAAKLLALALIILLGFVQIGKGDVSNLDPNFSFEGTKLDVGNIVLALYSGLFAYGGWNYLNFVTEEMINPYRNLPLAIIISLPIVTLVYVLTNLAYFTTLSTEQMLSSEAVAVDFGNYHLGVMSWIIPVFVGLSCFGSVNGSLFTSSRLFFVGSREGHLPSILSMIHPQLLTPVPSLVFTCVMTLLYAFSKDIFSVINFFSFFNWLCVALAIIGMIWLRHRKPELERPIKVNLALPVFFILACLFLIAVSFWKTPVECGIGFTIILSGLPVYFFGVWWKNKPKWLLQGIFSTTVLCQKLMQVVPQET

SMILES: C[C@@H]1O[C@@H](O[C@H]2[C@H](Oc3cc(O)c4c(c3)O[C@H](c3ccc(O)cc3)CC4=O)O[C@H](CO)[C@@H](O)[C@@H]2O)[C@H](O)[C@H](O)[C@H]1O [Naringin]
- IC50 [1]: 23 µM

SMILES: COc1ccc(CCN(C)CCCC(C#N)(c2ccc(OC)c(OC)c2)C(C)C)cc1OC (stereo not shown) [Verapamil]
- IC50 [2]: > 100 µM
- IC50 [3]: ~100 µM
- IC50 [1]: 1.5 µM

SMILES: COc1cc([C@@H]2Oc3c(O)cc([C@H]4Oc5cc(O)cc(O)c5C(=O)[C@@H]4O)cc3[C@H]2CO)ccc1O [Silychristin]
- IC50 [3]: 0.12 µM
- IC50 [1]: > 10 µM

SMILES: NC1(C(=O)O)CC2CCC1C2 (stereo not shown) [BCH, 2-Amino-2-norbornanecarboxylic acid]
- IC50 [4]: 146 µM
- IC50 [5]: ~100 µM

SMILES: N[C@@H](Cc1c[nH]c2ccccc12)C(=O)O [L-tryptophan]
- IC50 [2]: > 10000 µM

SMILES: CO[C@H]1/C=C/O[C@@]2(C)Oc3c(C)c(O)c4c(O)c(c(/C=N/N5CCN(C)CC5)c(O)c4c3C2=O)NC(=O)/C(C)=C\C=C\[C@H](C)[C@H](O)[C@@H](C)[C@@H](O)[C@@H](C)[C@H](OC(C)=O)[C@@H]1C [Rifampicin]
- IC50 [1]: 50 µM
